# The list is not random: actives were taken first. Their share in the collection is about 2.3%.
# Mcl1-Bid inh – Mcl-1/Bid binding inhibitors, primary screen, biochemical, TR-FRET, 1536-well | inhibition, % at 21.7 µM | actives 0.97% (n = 220,000) | TR-FRET Mcl-1/Bid-Dy647 peptide binding | AID 1021, 2008;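 active means compounds that cut the binding signal by more than half at the single screening dose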;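 further: His-tagged Mcl-1 with europium anti-His antibody binding Bid BH3 peptide; 0% = Mcl-1 plus peptide wells and 100% = peptide-only wells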
# Bim-Mcl-1 – inhibitors of Bim peptide binding to Mcl-1, primary screen, biochemical, bead-based flow cytometry, multiplex; Bim peptide-Mcl-1 binding; inhibition, % at 10 µM; actives 0.1% (n = 190,000); AID 1009, 2008; in the data active means inhibition above about 40%;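 further: 0% = no compound tracer wells and 100% = peptide blocker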
# MCL1 BIM primary – inhibitors of MCL1 binding to BIM-BH3, primary screen, biochemical, fluorescence polarization. actives 0.68% (n = 320,000). GST-MCL1 / FITC-Bim-BH3 fluorescence polarization. Induced myeloid leukemia cell differentiation protein Mcl-1 (Homo sapiens), Q07820. inhibition, % at 10.9 µM;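 active means inhibition above the mean inhibition of all tested compounds plus 3 SD, set per campaign, cut at about 40% in these data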;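 further: 0% = DMSO wells and 100% = unlabeled Bim-BH3 peptide control; higher means more loss of mP so more displacement of Bim peptide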
# T cell HTS – modulators of CD8 T cell-vesicle binding, primary screen, mouse 2C CD8+ T cells, flow cytometry. response (vesicle binding), % at 7 µM. 2C CD8+ T cell-vesicle binding; stronger effect = lower value. actives 0.068% (n = 330,000);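 active means response, share of CD8 T cells binding vesicles, and their 90th percentile fluorescence all below set limits, cut at about 80% in these data, passing the limit was not always enough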;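 further: values below 100% mean blocked vesicle binding to the CD8+ T cells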
#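 material = purified 2C TCR transgenic mouse naive CD8+ T cells | controls = Unloaded micro-vesicles (low), QL9 vesicles with 0.7% DMSO (high) | detection = cytometric PE anti-B7-1 and Alexa647 anti-CD8 signals after 1% paraformaldehyde fixation | incubation = binding step 1.5 h, 37 °C, antibody labelling 20 min, ice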
# Mcl1 Noxa PPI – Mcl-1/Noxa binding inhibitors, primary screen, biochemical, TR-FRET, 1536-well. inhibition, % at 21.7 µM. TR-FRET Mcl-1/Noxa peptide binding, 2 h. Induced myeloid leukemia cell differentiation protein Mcl-1 (Homo sapiens), Q07820. actives 1.5% (n = 220,000);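 active means compounds that cut the protein-peptide binding signal by more than 50% relative to plate controls in a single-dose test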;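 further: His-tagged Mcl-1 with rhodamine Noxa BH3 peptide and terbium anti-His antibody; 0% = Mcl-1 plus Noxa peptide wells and 100% = peptide-only wells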
# Pemphigus Ab inh – inhibitors of pemphigus antibody binding to DSG3, primary screen, biochemical, bead-based, flow cytometry, scFv-GFP. Desmoglein-3 (Homo sapiens), P32926. DSG3-coupled beads, scFv-anti-DSG3-GFP binding; stronger effect = lower value. binding (percent of control), % at 10 µM. actives 0.48% (n = 310,000). AID 588358, 2011;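 active means binding more than 3 SD below its plate's average and above zero; inconclusive means below that plate limit but binding exactly zero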;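 further: hits lower antibody fragment binding to DSG3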
# Target sequence (P32926 whole entry, looked up, the tested form may be a part): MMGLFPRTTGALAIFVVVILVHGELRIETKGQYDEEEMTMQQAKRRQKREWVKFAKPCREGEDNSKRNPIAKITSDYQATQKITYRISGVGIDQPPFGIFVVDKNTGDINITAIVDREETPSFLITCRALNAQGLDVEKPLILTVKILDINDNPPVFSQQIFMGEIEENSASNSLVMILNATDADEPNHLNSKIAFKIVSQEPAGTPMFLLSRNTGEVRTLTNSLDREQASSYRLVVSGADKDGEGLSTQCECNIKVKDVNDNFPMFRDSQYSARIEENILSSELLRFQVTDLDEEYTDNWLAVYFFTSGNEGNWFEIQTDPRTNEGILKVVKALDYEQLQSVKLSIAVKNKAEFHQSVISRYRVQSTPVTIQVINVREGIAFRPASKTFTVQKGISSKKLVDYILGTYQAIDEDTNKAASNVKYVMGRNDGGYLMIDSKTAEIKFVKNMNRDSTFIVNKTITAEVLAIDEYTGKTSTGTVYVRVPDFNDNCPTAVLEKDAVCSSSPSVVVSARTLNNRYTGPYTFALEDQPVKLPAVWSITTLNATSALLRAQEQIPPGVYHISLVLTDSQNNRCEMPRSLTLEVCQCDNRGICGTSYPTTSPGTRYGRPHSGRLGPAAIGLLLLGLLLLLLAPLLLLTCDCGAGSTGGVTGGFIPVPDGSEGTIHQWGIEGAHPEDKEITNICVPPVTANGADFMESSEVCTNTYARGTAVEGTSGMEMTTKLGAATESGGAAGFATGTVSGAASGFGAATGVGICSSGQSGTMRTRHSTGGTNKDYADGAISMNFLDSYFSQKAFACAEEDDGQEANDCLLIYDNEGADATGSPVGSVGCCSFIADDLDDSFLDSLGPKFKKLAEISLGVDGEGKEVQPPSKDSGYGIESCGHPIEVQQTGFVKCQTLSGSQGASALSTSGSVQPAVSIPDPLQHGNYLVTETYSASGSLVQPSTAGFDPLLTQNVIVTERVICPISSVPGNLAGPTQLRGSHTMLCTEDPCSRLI
# BCLXL inh confirm – Bcl-xL inhibitors blocking Bim BH3 binding, confirmation, counter-screen for MCL1 inhibitor project, biochemical, fluorescence polarization. shares compounds with MCL1 BIM primary. GST-Bcl-xL / FITC-Bim BH3 peptide FP binding. inhibition, % at 10.9 µM. actives 54% (n = 1,700). AID 2166, 2009;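 active means inhibition above a cutoff equal to the mean inhibition of all tested compounds plus 3 SD, cut at about 30% in these data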;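 further: 0% = DMSO wells and 100% = unlabeled Bim BH3 control peptide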
# MCL1 BIM confirm – inhibitors of MCL1 binding to BIM-BH3, confirmation, biochemical, fluorescence polarization, triplicate. shares compounds with MCL1 BIM primary. GST-MCL1 / FITC-Bim-BH3 fluorescence polarization. inhibition, % at 10.9 µM. actives 61% (n = 1,700). AID 2168, 2009;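 active means inhibition above the average of all tested compounds plus 3 SD, cut at about 40% in these data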;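 further: 0% = DMSO wells and 100% = unlabeled Bim-BH3 control peptide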
# Starred values were filed as active, the others as inactive; i = inactive; ? = inconclusive; . = not tested or not shown; + = active, no number.
SMILES,Mcl1-Bid inh,Bim-Mcl-1,MCL1 BIM primary,T cell HTS,Mcl1 Noxa PPI,Pemphigus Ab inh,BCLXL inh confirm,MCL1 BIM confirm
Cc1cccc(-c2ccc3c(c2)C2CC3CCN2)c1 (stereo not given),.,.,.,.,.,109,.,.
O=C(NN=C1CCCC1)c1cccs1,-22,-1,8,266,15,102,.,.
Cc1ccc(-n2nc3c(=O)n(CC(=O)NC(C)CCc4ccccc4)nc(C)c3c2C)cc1 (stereo not given),.,.,0,198,.,97,.,.
O=C(O)C(C(=O)/C=C/c1ccco1)=C1SCCS1,3,-1,51*,44,-5,101,23,56*
COc1ccc(CN2CCN(C(=O)c3cccc(OC)c3OC)CC2)cc1OC,29,-4,0,475,40,103,.,.
COCCNC(=O)NC(=O)CN1CCCc2ccccc21,-21,-1,74*,396,12,106,7,12
COc1ccc(C2C(C(=O)c3cccs3)=C(O)C(=O)N2c2nnc(C)s2)cc1OC (stereo not given),-4,-4,83*,366,-38,111,128*,154*
CCCCSc1ccc(NC(=O)c2cccnc2)cc1,-8,-3,77*,422,8,102,3,9
CCOC(=O)Nc1ccc2c(c1)N(C(=O)N1CCN(C)CC1)c1ccccc1CC2,18,-2,4,331,38,99,.,.
O=C(N/N=C/c1ccoc1)c1cc(O)cc(O)c1,.,.,43*,362,.,110,25,56*
CC(=O)CSc1ccc(-c2nc3cc(C)c(C)cc3[nH]2)cn1,-3,-5,0,346,13,102,.,.
CCC1(C)Cc2c(C#N)c(N)sc(=S)c2CO1 (stereo not given),-11,0,23,103,27,57,.,.
C=CCOc1ccc(C2C(C(=O)c3cccs3)=C(O)C(=O)N2c2nnc(C)s2)cc1 (stereo not given),.,.,100*,417,.,195,90*,115*
C=CCNC(=O)C(C#N)c1nc2ccccc2nc1N1CCCCCC1 (stereo not given),-71,3,71*,141,14,91,32*,32
O=C(C=Cc1ccccc1)CC(c1ccccc1)N1CCOCC1 (stereo not given),.,.,.,.,.,113,.,.
CN(C)C1(CN=Cc2cc(Cl)cc([N+](=O)[O-])c2O)CCCCC1,.,.,60*,155,.,.,-3,2
COC(=O)c1cc2n3ccccc3c(C)c(-c3ccccc3)c-2c1C(=O)OC,-16,-1,119*,217,-1,104,111*,140*
CCCc1cc(=O)[nH]c(SCC(=O)N2CCN(S(=O)(=O)c3ccccc3)CC2)n1,-14,-1,-4,112,-3,98,.,.
Cc1ccc2c(c1)CCO[C@@]21O[C@H](CCO)C[C@H](O)[C@H]1O,.,.,.,.,.,99,.,.
CC/C(=N\NC(=O)c1ccc(N2CCCC2=O)cc1)c1ccccc1,.,.,0,309,.,115,.,.
CC(C)OC(=O)c1c2c(n3ccccc13)C(=O)c1ccccc1C2=O,-6,8,122*,123,-4,139,136*,151*
Cc1ccc(-c2noc(CCCC(=O)NCC3CCCO3)n2)cc1 (stereo not given),.,.,5,640,.,94,.,.
CCOc1ccccc1C(=O)Nc1ccc2c(c1)C(=O)NC2=O,.,.,3,112,.,95,.,.
